Experimental data as given in ChEMBL document CHEMBL1131421, “Tetrahydro-isoquinoline-based factor Xa inhibitors” (J Med Chem, 1998).

target: Coagulation factor X (Homo sapiens, UniProt P00742); experiment: The inhibition constant against human Coagulation factor X
Sequence (P00742 41-179 limits assumed): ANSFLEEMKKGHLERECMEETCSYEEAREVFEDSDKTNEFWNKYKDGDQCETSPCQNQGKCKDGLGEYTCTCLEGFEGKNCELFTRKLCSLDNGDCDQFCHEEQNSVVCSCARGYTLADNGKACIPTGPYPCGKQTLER
Sequence (P00742 235-488 limits assumed): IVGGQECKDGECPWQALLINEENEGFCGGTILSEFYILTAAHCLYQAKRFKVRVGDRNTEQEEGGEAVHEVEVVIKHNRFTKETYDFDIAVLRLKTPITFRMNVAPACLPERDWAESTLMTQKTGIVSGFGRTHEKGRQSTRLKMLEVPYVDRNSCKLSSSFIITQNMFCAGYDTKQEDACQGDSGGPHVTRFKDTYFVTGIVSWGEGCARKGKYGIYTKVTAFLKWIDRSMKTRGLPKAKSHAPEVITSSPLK

Structure (SMILES)	Ki
CCOC(=O)C(Oc1ccc2c(c1)CN(C(=N)N)CC2)c1ccc(OC2CCN(C(C)=N)CC2)cc1 (stereo unspecified)	0.03 µM
CC(=N)N1CC[C@H](Oc2ccc(C(Oc3ccc4c(c3)CN(C(=N)N)CC4)C(=O)O)cc2)C1 (stereo partly specified)	0.08 µM
N=C(N)N1CCc2ccc(OC(C(=O)O)c3ccc(OC4CCNCC4)cc3)cc2C1 (stereo unspecified)	2 µM
CCOC(=O)C(Oc1ccc2c(c1)CN(C(=N)N)CC2)c1ccc(OC2CCN(C(=N)CC)CC2)cc1 (stereo unspecified)	0.03 µM
CC1(C)CC(=O)C=C(N2CC[C@H](Oc3ccc(C(Oc4ccc5c(c4)CN(C(=N)N)CC5)C(=O)O)cc3)C2)C1 (stereo partly specified)	0.2 µM
C=CCOC(=O)N1CC[C@H](Oc2ccc(C(Oc3ccc4c(c3)CN(C(=N)N)CC4)C(=O)OCC)cc2)C1 (stereo partly specified)	0.2 µM
N=C(N)N1CCc2ccc(OC(C(=O)O)c3ccc(O[C@H]4CCNC4)cc3)cc2C1 (stereo partly specified)	1 µM
CCOC(=O)C(Oc1ccc2c(c1)CN(C(=N)N)CC2)c1ccc(O[C@H]2CCN(C(C)=N)C2)cc1 (stereo partly specified)	0.1 µM
N=C(N)N1CCc2ccc(OC(C(=O)O)c3ccc(OC4CCOCC4)cc3)cc2C1 (stereo unspecified)	3 µM
CCOC(=O)C(Oc1ccc2c(c1)CN(C(=N)N)CC2)c1ccc(O[C@H]2CCN(C(=N)N)C2)cc1 (stereo partly specified)	0.2 µM
CCOC(=O)C(Oc1ccc2c(c1)CN(C(=N)N)CC2)c1ccc(O[C@H]2CCNC2)cc1 (stereo partly specified)	0.4 µM
CCOC(=O)C(Oc1ccc2c(c1)CN(C(=N)N)CC2)c1ccc(OC2CCN(C(=N)N)CC2)cc1 (stereo unspecified)	0.028 µM

test system: not listed separately; experiment: The Anti-coagulant activity was tested by measuring activated partial thromboplastin time (aPTT); format: functional
Procedure, shortened: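 Human citrated plasma (blood 9:1 with 0.11 mol/L sodium citrate, spun 3000 rpm 10 min, RT, used within 8 h) plus aPTT reagent and compound in DMSO (DMSO-only control), 3 min at 37 °C in a coagulometer; clotting time recorded at 1000, 200, 100, 10, 1 μM in plasma. ED200 (aPTT-doubling concentration) from nonlinear fit of y = a + b·x^c; quadruplicate determinations.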

Structure (SMILES)	ED200
CCOC(=O)C(Oc1ccc2c(c1)CN(C(=N)N)CC2)c1ccc(OC2CCN(C(C)=N)CC2)cc1 (stereo unspecified)	3 µM
CC(=N)N1CC[C@H](Oc2ccc(C(Oc3ccc4c(c3)CN(C(=N)N)CC4)C(=O)O)cc2)C1 (stereo partly specified)	30 µM
N=C(N)N1CCc2ccc(OC(C(=O)O)c3ccc(OC4CCNCC4)cc3)cc2C1 (stereo unspecified)	190 µM
CCOC(=O)C(Oc1ccc2c(c1)CN(C(=N)N)CC2)c1ccc(OC2CCN(C(=N)CC)CC2)cc1 (stereo unspecified)	10 µM
CC1(C)CC(=O)C=C(N2CC[C@H](Oc3ccc(C(Oc4ccc5c(c4)CN(C(=N)N)CC5)C(=O)O)cc3)C2)C1 (stereo partly specified)	200 µM
C=CCOC(=O)N1CC[C@H](Oc2ccc(C(Oc3ccc4c(c3)CN(C(=N)N)CC4)C(=O)OCC)cc2)C1 (stereo partly specified)	200 µM
N=C(N)N1CCc2ccc(OC(C(=O)O)c3ccc(O[C@H]4CCNC4)cc3)cc2C1 (stereo partly specified)	50 µM
CCOC(=O)C(Oc1ccc2c(c1)CN(C(=N)N)CC2)c1ccc(O[C@H]2CCN(C(C)=N)C2)cc1 (stereo partly specified)	10 µM
N=C(N)N1CCc2ccc(OC(C(=O)O)c3ccc(OC4CCOCC4)cc3)cc2C1 (stereo unspecified)	> 500 µM
CCOC(=O)C(Oc1ccc2c(c1)CN(C(=N)N)CC2)c1ccc(O[C@H]2CCN(C(=N)N)C2)cc1 (stereo partly specified)	10 µM
CCOC(=O)C(Oc1ccc2c(c1)CN(C(=N)N)CC2)c1ccc(O[C@H]2CCNC2)cc1 (stereo partly specified)	26 µM
CCOC(=O)C(Oc1ccc2c(c1)CN(C(=N)N)CC2)c1ccc(OC2CCN(C(=N)N)CC2)cc1 (stereo unspecified)	3 µM

target: T1, Prothrombin (Homo sapiens, UniProt P00734); experiment: The Anti-coagulant activity was tested by measuring thrombin clotting time (TT); format: functional
Procedure, shortened: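 Thrombin clotting time in human citrated plasma (blood 9:1 with 0.11 mol/L citrate, spun 3000 rpm 10 min, stored RT ≤8 h); plasma with compound in DMSO or DMSO control incubated 2 min at 37 °C in coagulometer. Clotting measured at 500, 100, 50, 5, 0.5 μM in plasma; doubling concentration (ED200) obtained by nonlinear regression of y = a + b·x^c.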

Structure (SMILES)	ED200
CCOC(=O)C(Oc1ccc2c(c1)CN(C(=N)N)CC2)c1ccc(OC2CCN(C(C)=N)CC2)cc1 (stereo unspecified)	53 µM
CC(=N)N1CC[C@H](Oc2ccc(C(Oc3ccc4c(c3)CN(C(=N)N)CC4)C(=O)O)cc2)C1 (stereo partly specified)	> 500 µM
N=C(N)N1CCc2ccc(OC(C(=O)O)c3ccc(OC4CCNCC4)cc3)cc2C1 (stereo unspecified)	> 500 µM
CCOC(=O)C(Oc1ccc2c(c1)CN(C(=N)N)CC2)c1ccc(OC2CCN(C(=N)CC)CC2)cc1 (stereo unspecified)	70 µM
CC1(C)CC(=O)C=C(N2CC[C@H](Oc3ccc(C(Oc4ccc5c(c4)CN(C(=N)N)CC5)C(=O)O)cc3)C2)C1 (stereo partly specified)	> 500 µM
C=CCOC(=O)N1CC[C@H](Oc2ccc(C(Oc3ccc4c(c3)CN(C(=N)N)CC4)C(=O)OCC)cc2)C1 (stereo partly specified)	500 µM
N=C(N)N1CCc2ccc(OC(C(=O)O)c3ccc(O[C@H]4CCNC4)cc3)cc2C1 (stereo partly specified)	> 500 µM
CCOC(=O)C(Oc1ccc2c(c1)CN(C(=N)N)CC2)c1ccc(O[C@H]2CCN(C(C)=N)C2)cc1 (stereo partly specified)	100 µM
N=C(N)N1CCc2ccc(OC(C(=O)O)c3ccc(OC4CCOCC4)cc3)cc2C1 (stereo unspecified)	> 500 µM
CCOC(=O)C(Oc1ccc2c(c1)CN(C(=N)N)CC2)c1ccc(O[C@H]2CCN(C(=N)N)C2)cc1 (stereo partly specified)	300 µM
CCOC(=O)C(Oc1ccc2c(c1)CN(C(=N)N)CC2)c1ccc(O[C@H]2CCNC2)cc1 (stereo partly specified)	140 µM
CCOC(=O)C(Oc1ccc2c(c1)CN(C(=N)N)CC2)c1ccc(OC2CCN(C(=N)N)CC2)cc1 (stereo unspecified)	54 µM

target: T1, Prothrombin; experiment: The inhibition constant against human thrombin

Structure (SMILES)	Ki
CCOC(=O)C(Oc1ccc2c(c1)CN(C(=N)N)CC2)c1ccc(OC2CCN(C(C)=N)CC2)cc1 (stereo unspecified)	15 µM
CC(=N)N1CC[C@H](Oc2ccc(C(Oc3ccc4c(c3)CN(C(=N)N)CC4)C(=O)O)cc2)C1 (stereo partly specified)	> 100 µM
N=C(N)N1CCc2ccc(OC(C(=O)O)c3ccc(OC4CCNCC4)cc3)cc2C1 (stereo unspecified)	> 100 µM
CCOC(=O)C(Oc1ccc2c(c1)CN(C(=N)N)CC2)c1ccc(OC2CCN(C(=N)CC)CC2)cc1 (stereo unspecified)	20 µM
CC1(C)CC(=O)C=C(N2CC[C@H](Oc3ccc(C(Oc4ccc5c(c4)CN(C(=N)N)CC5)C(=O)O)cc3)C2)C1 (stereo partly specified)	> 100 µM
C=CCOC(=O)N1CC[C@H](Oc2ccc(C(Oc3ccc4c(c3)CN(C(=N)N)CC4)C(=O)OCC)cc2)C1 (stereo partly specified)	> 100 µM
N=C(N)N1CCc2ccc(OC(C(=O)O)c3ccc(O[C@H]4CCNC4)cc3)cc2C1 (stereo partly specified)	> 100 µM
CCOC(=O)C(Oc1ccc2c(c1)CN(C(=N)N)CC2)c1ccc(O[C@H]2CCN(C(C)=N)C2)cc1 (stereo partly specified)	> 100 µM
N=C(N)N1CCc2ccc(OC(C(=O)O)c3ccc(OC4CCOCC4)cc3)cc2C1 (stereo unspecified)	> 100 µM
CCOC(=O)C(Oc1ccc2c(c1)CN(C(=N)N)CC2)c1ccc(O[C@H]2CCN(C(=N)N)C2)cc1 (stereo partly specified)	13 µM
CCOC(=O)C(Oc1ccc2c(c1)CN(C(=N)N)CC2)c1ccc(O[C@H]2CCNC2)cc1 (stereo partly specified)	> 100 µM
CCOC(=O)C(Oc1ccc2c(c1)CN(C(=N)N)CC2)c1ccc(OC2CCN(C(=N)N)CC2)cc1 (stereo unspecified)	8 µM

target: Trypsin (Homo sapiens, UniProt P07477+P07478+P35030); experiment: The inhibition constant against human trypsin; format: protein assay

Structure (SMILES)	Ki
CC(=N)N1CC[C@H](Oc2ccc([C@H](Cc3ccc4ccc(C(=N)N)cc4c3)C(=O)O)cc2)C1.Cl [DX-9065A HYDROCHLORIDE HYDRATE]	2 µM
CCOC(=O)C(Oc1ccc2c(c1)CN(C(=N)N)CC2)c1ccc(OC2CCN(C(C)=N)CC2)cc1 (stereo unspecified)	0.4 µM
CC(=N)N1CC[C@H](Oc2ccc(C(Oc3ccc4c(c3)CN(C(=N)N)CC4)C(=O)O)cc2)C1 (stereo partly specified)	10 µM
N=C(N)N1CCc2ccc(OC(C(=O)O)c3ccc(OC4CCNCC4)cc3)cc2C1 (stereo unspecified)	6 µM
CCOC(=O)C(Oc1ccc2c(c1)CN(C(=N)N)CC2)c1ccc(OC2CCN(C(=N)CC)CC2)cc1 (stereo unspecified)	0.08 µM
CC1(C)CC(=O)C=C(N2CC[C@H](Oc3ccc(C(Oc4ccc5c(c4)CN(C(=N)N)CC5)C(=O)O)cc3)C2)C1 (stereo partly specified)	10 µM
C=CCOC(=O)N1CC[C@H](Oc2ccc(C(Oc3ccc4c(c3)CN(C(=N)N)CC4)C(=O)OCC)cc2)C1 (stereo partly specified)	9 µM
N=C(N)N1CCc2ccc(OC(C(=O)O)c3ccc(O[C@H]4CCNC4)cc3)cc2C1 (stereo partly specified)	10 µM
CCOC(=O)C(Oc1ccc2c(c1)CN(C(=N)N)CC2)c1ccc(O[C@H]2CCN(C(C)=N)C2)cc1 (stereo partly specified)	2 µM
N=C(N)N1CCc2ccc(OC(C(=O)O)c3ccc(OC4CCOCC4)cc3)cc2C1 (stereo unspecified)	12 µM
CCOC(=O)C(Oc1ccc2c(c1)CN(C(=N)N)CC2)c1ccc(O[C@H]2CCN(C(=N)N)C2)cc1 (stereo partly specified)	2 µM
CCOC(=O)C(Oc1ccc2c(c1)CN(C(=N)N)CC2)c1ccc(O[C@H]2CCNC2)cc1 (stereo partly specified)	6 µM
CCOC(=O)C(Oc1ccc2c(c1)CN(C(=N)N)CC2)c1ccc(OC2CCN(C(=N)N)CC2)cc1 (stereo unspecified)	0.2 µM

target: Plasminogen (Homo sapiens, UniProt P00747); experiment: The inhibition constant against human plasmin
Sequence (P00747 97-580 limits assumed): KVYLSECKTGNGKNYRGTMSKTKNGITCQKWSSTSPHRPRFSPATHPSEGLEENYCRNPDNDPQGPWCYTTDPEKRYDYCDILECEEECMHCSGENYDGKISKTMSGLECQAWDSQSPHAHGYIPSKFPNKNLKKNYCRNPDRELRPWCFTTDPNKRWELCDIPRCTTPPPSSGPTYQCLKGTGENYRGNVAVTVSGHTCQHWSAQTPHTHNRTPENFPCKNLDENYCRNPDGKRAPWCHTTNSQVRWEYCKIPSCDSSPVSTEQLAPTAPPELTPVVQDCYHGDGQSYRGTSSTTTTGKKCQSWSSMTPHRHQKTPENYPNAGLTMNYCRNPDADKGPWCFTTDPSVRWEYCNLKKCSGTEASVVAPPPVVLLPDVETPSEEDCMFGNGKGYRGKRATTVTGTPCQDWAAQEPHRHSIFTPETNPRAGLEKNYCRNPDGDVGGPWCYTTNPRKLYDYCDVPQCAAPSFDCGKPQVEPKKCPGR
Sequence (P00747 581-810 limits assumed): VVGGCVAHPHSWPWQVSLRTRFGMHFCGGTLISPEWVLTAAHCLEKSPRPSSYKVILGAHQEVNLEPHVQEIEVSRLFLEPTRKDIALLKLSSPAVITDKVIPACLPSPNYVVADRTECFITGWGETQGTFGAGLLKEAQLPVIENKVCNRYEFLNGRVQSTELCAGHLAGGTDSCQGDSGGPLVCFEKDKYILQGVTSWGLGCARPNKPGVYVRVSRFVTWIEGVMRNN

Structure (SMILES)	Ki
CC(=N)N1CC[C@H](Oc2ccc([C@H](Cc3ccc4ccc(C(=N)N)cc4c3)C(=O)O)cc2)C1.Cl [DX-9065A HYDROCHLORIDE HYDRATE]	11 µM
CCOC(=O)C(Oc1ccc2c(c1)CN(C(=N)N)CC2)c1ccc(OC2CCN(C(C)=N)CC2)cc1 (stereo unspecified)	25 µM
N=C(N)N1CCc2ccc(OC(C(=O)O)c3ccc(OC4CCNCC4)cc3)cc2C1 (stereo unspecified)	25 µM
CC1(C)CC(=O)C=C(N2CC[C@H](Oc3ccc(C(Oc4ccc5c(c4)CN(C(=N)N)CC5)C(=O)O)cc3)C2)C1 (stereo partly specified)	50 µM
C=CCOC(=O)N1CC[C@H](Oc2ccc(C(Oc3ccc4c(c3)CN(C(=N)N)CC4)C(=O)OCC)cc2)C1 (stereo partly specified)	10 µM
N=C(N)N1CCc2ccc(OC(C(=O)O)c3ccc(O[C@H]4CCNC4)cc3)cc2C1 (stereo partly specified)	10 µM
N=C(N)N1CCc2ccc(OC(C(=O)O)c3ccc(OC4CCOCC4)cc3)cc2C1 (stereo unspecified)	25 µM
CCOC(=O)C(Oc1ccc2c(c1)CN(C(=N)N)CC2)c1ccc(O[C@H]2CCN(C(=N)N)C2)cc1 (stereo partly specified)	45 µM
CCOC(=O)C(Oc1ccc2c(c1)CN(C(=N)N)CC2)c1ccc(O[C@H]2CCNC2)cc1 (stereo partly specified)	40 µM
CCOC(=O)C(Oc1ccc2c(c1)CN(C(=N)N)CC2)c1ccc(OC2CCN(C(=N)N)CC2)cc1 (stereo unspecified)	25 µM
